# Screening results: PubChem BioAssay, several laboratories
# NPY-Y1 antag: NPY-Y1 (human) receptor antagonism | HEK293-CNG Y1 cells, membrane potential fluorescence; NPY at EC95, then isoproterenol | inhibition, % at 3.6 µM | 1% of 200,000 active | AID 1040;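 active = inhibition above the campaign mean inhibition of all tested compounds plus 3 SD, cut at about 20% in these data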;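 note: 0% = DMSO wells given NPY plus isoproterenol and 100% = isoproterenol alone without NPY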
# Target sequence (P25929 whole entry, looked up): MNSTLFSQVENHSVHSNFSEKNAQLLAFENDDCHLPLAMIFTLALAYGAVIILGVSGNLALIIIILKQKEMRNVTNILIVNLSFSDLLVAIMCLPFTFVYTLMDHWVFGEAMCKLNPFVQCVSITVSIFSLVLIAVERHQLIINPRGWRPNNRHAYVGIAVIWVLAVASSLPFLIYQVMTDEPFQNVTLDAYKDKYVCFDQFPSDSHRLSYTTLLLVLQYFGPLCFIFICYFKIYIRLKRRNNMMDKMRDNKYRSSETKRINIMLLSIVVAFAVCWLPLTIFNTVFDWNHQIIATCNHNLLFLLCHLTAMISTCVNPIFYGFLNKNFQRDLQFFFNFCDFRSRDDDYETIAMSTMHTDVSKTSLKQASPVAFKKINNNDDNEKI
#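 Test system: HEK293 cells co-expressing NPY Y1 receptor and cyclic-nucleotide gated channel; Also added: NPY (25 nM), isoproterenol (1 µM), Ro 20-1724 (25 µM); Compound dosing: one concentration, 3.6 µM, in 0.4% DMSO; Timing: dye 3 h, compound 60 min room temperature, stimulation 45 min; Technique: Membrane-potential fluorescent dye readout.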
# EP2 antag: blocks the human prostaglandin E2 receptor EP2. 0.52% of 260,000 active. inhibition, % at 25 µM. P43116. C6 glioma cells expressing human EP2, cAMP TR-FRET; cells stimulated with saturating PGE2. AID 1422;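 active = percent inhibition above 40 after rounding to a whole number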;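 note: rat C6 glioma host cells with rolipram phosphodiesterase inhibitor present; the protocol text gives 20 µM as final concentration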
# EP2 mod: EP2 receptor (human) modulation; AID 940; P43116; 0.83% of 260,000 active; induction, % at 25 µM; EP2-expressing cells, cAMP HTRF FRET, PGE2 co-stimulation;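 active = compounds whose cAMP rise, as percent of the full-agonist control response, exceeds 60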;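 note: rat C6 glioma line stably carrying human EP2 under a CMV promoter; the protocol text gives 20 µM as final concentration; 100% = response of wells given 1 µM PGE2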
# NPY2 pot ag: human NPY-Y2 potentiation or agonism, primary screen | P49146 | cells expressing NPY-Y2, potentiator/agonist read-out | activation, % at 3.6 µM | 0.45% of 220,000 active | AID 1359; in the data active = activation above about 27%;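 note: cells stimulated with NPY near EC25 plus isoproterenol at EC100; 0% = vehicle plus submaximal agonist and 100% = vehicle plus saturating agonist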
# NPY-Y2 antag: antagonists of human neuropeptide Y receptor Y2 | AID 793 | 0.99% of 140,000 active | inhibition, % at 2.7 µM | NPY-Y2 expressing cells, antagonist mode | P49146; in the data active = inhibition above about 17%;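 note: 0% = vehicle with agonist challenge and 100% = reference antagonist with challenge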
# NPY1 pot ag: potentiates or activates human NPY-Y1 receptor. 0.37% of 220,000 active. activation, % at 3.6 µM. NPY-Y1 expressing cells, potentiator/agonist activation; in the data active = activation above about 33%, passing the limit was not always enough;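 note: cells stimulated with NPY at EC10 then isoproterenol at EC100; 0% = low agonist plus stimulus and 100% = saturating agonist plus stimulus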
# * marks the source's active call; other numbers are inactive results; / = not tested or not shown; ! = a repeat was not active. Only some compounds are listed: those with a hit (about 2.8% of all), similar ones and a draw of the others.
SMILES,NPY-Y1 antag,EP2 antag,EP2 mod,NPY2 pot ag,NPY-Y2 antag,NPY1 pot ag
CC(C)OP(=O)(OC(C)C)C(O)c1ccccc1F (stereo not drawn),-3.4,49.7*,2.4,-5.5,2.3,12.8
CCC[N+]12CCC(CC1)C(=C(c1ccccc1)c1ccccc1)C2,12.2,6.9,15.2,1.8,3.5,10.3
C=CCn1cc(CN2C3CCC2CC(O)(c2cccc(F)c2)C3)c(C)n1 (stereo not drawn),/,6.1,-68.9,/,/,/
CCc1ccccc1NC(=O)CNC1CCCCC1,2.3,3.2,8.1,-5.1,/,24.1
CC1(C)CCC(C)(C)c2c1ccc(O)c2Cc1c(O)ccc2c1C(C)(C)CCC2(C)C,/,45.2*,23.3,/,/,/
Nc1cc[c]([Hg])cc1.Nc1nc2c(ncn2[C@H]2O[C@H](CO)[C@@H](O)[C@@H]2O)c(=[SH+])[nH]1,/,103.7*,-43.0,/,/,/
COc1ccccc1CN(CCN(C)C)C(=O)Cc1nc2ccc(C)cc2[nH]1,/,5.3,-31.4,/,/,/
CCCc1nc2ccccc2c(=O)n1-c1ccccc1,/,10.8,17.3,/,/,/
CCN(CC)C(=O)CN1CC=C(c2ccc(C)o2)CC1,/,/,-11.0,/,/,/
NC(=O)c1c([N+](=O)[O-])no[n+]1[O-],/,119.2*,-102.4,/,/,/
CN[C@@H]1[C@@H](O)C(OC2[C@@H](N)C[C@@H](N)[C@H](O[C@H]3O[C@H](C(C)O)[C@@H](O)[C@H](O)[C@H]3N)[C@H]2O)OC[C@]1(C)O (stereo partly drawn),/,12.9,6.0,/,/,/
C/C(N[O-])=C(\C)[N+]([O-])=[Rh][Cl].CC(=N\[O-])/C(C)=N/[O-].c1ccc([PH+](c2ccccc2)c2ccccc2)cc1,/,41.0*,26.5,/,/,/
CCc1ccc(CN2CCNCC2)cc1,/,7.5,9.6,/,/,/
Clc1ccc(Cl)c2c1NC(c1cccnc1)C1CC=CC21 (stereo not drawn),/,7.4,86.7*,/,/,/
COc1ccc(CC(=O)N2CCN(Cc3ccco3)C[C@@H]2C)cc1OC,/,/,0.6,/,/,/
O=C1NC(=O)N(Cc2ccccc2)C(=O)/C1=C/C=C/c1ccco1,/,105.7*,-56.1,-18.8,/,12.6
Cn1ccnc1C1(O)CC2CCC(C1)N2CC(=O)Nc1ccc2c(c1)CCC2 (stereo not drawn),/,/,-1.9,/,/,/
CC(=O)[O][Hg][c]1ccccc1,/,113.1*,-40.4,/,/,/
CC[C@]1(OC(=O)CN)C(=O)OCc2c1cc1n(c2=O)Cc2cc3ccccc3nc2-1,/,40.7*,22.1,/,/,/
O=C1NC(=O)N(c2ccccc2)C(=O)/C1=C/c1ccc(Sc2ccccc2)o1,-1.8,41.5*,-2.5,-10.8,2.3,2.2
CC(C)(C)c1nc(N2CCOCC2)c2nnn(Cc3ccccc3Cl)c2n1,/,5.0,51.5,/,/,/
COc1cccc(C2(O)CCN(CCNC(=O)c3ccccc3F)CC2)c1,/,4.5,25.4,/,/,/
C1=C(c2c[nH]c3ccccc23)CCN(Cc2ccccc2)C1,-4.0,5.1,-80.5,-5.7,/,6.5
O=C(O)C[C@H]1OCC=C2CN3CC[C@]45C6=CC(=O)C(=O)C([N+](=O)[O-])=C6N[C@H]4[C@H]1[C@H]2C[C@H]35,/,41.4*,-8.8,/,/,/
Cc1ccc2scc(CC(=O)N(CCN(C)C)C3CCN(C)CC3)c2c1,/,9.9,-53.5,/,/,/
SMILES,NPY-Y1 antag,EP2 antag,EP2 mod,NPY2 pot ag,NPY-Y2 antag,NPY1 pot ag
Cc1ccc(C2(c3ccc(C)c(O)c3C)CCN(C)CC2)c(C)c1O,/,112.4*,-44.7,/,/,/
CC(=O)OC(C)(C)/C=C/C(=O)[C@](C)(O)[C@H]1[C@H](O)C[C@@]2(C)[C@@H]3CC=C4[C@H](C[C@H](O)C(=O)C4(C)C)[C@]3(C)C(=O)C[C@]12C,108.1*,4.0,10.0,0.0,8.5,-48.3
O=c1c2ccccc2nc(SCC2CCCCO2)n1-c1ccccc1 (stereo not drawn),5.8,7.1,63.8*,2.5,5.4,-10.8
CCCCCCCCCCCCCCCC[n+]1ccccc1,/,68.7*,-43.5,/,/,/
CC(C)c1ccc(N2C(=O)NC(=O)/C(=C\c3cnc(-c4ccccc4)nc3)C2=O)cc1,1.5,9.1,-5.2,-2.8,0.6,9.1
C[CH2][Hg][S]c1ccccc1C(=O)O,/,114.8*,-37.8,/,/,/
Cc1ccc(N2CCN(CCc3ccccc3)CC2)cc1,-1.1,12.1,7.5,-0.7,0.3,-13.9
